How the values were obtained:
[1] = system: Human immunodeficiency virus 1; assay: Antiviral activity against wild type HIV1 clade A isolated form HIV1 patient infected in HEK293 cells assessed as reduction in viral replication incubated for 48 hrs by luciferase reporter based assay; type: functional, organism-based; settings: Human immunodeficiency virus 1, clade A, HEK293, 48 h
[2] = system: Human immunodeficiency virus 1; assay: Antiviral activity against multidrug resistant HIV1 MDR1 containing protease M46I, I54V, V82A and L90M mutant infected in HEK293 cells assessed as reduction in viral replication incubated for 48 hrs by luciferase reporter based assay; type: functional, organism-based; settings: Human immunodeficiency virus 1, MDR1, HEK293, 48 h
[3] = system: Human immunodeficiency virus 1; assay: Antiviral activity against wild type HIV1 infected in HEK293 cells assessed as reduction in viral replication incubated for 48 hrs by luciferase reporter based assay; type: functional, organism-based; settings: Human immunodeficiency virus 1, HEK293, 48 h
[4] = system: Human immunodeficiency virus 1; assay: Antiviral activity against wild type HIV1 clade B isolated form HIV1 patient infected in HEK293 cells assessed as reduction in viral replication incubated for 48 hrs by luciferase reporter based assay; type: functional, organism-based; settings: Human immunodeficiency virus 1, clade B, HEK293, 48 h
[5] = system: Human immunodeficiency virus 1; assay: Antiviral activity against multidrug resistant HIV1 MDRC4 infected in HEK293 cells assessed as reduction in viral replication incubated for 48 hrs by luciferase reporter based assay; type: functional, organism-based; settings: Human immunodeficiency virus 1, MDRC4, HEK293, 48 h
[6] = system: Human immunodeficiency virus 1; assay: Antiviral activity against wild type HIV1 clade C isolated form HIV1 patient infected in HEK293 cells assessed as reduction in viral replication incubated for 48 hrs by luciferase reporter based assay; type: functional, organism-based; settings: Human immunodeficiency virus 1, clade C, HEK293, 48 h
Protease = Protease (Human immunodeficiency virus 1, UniProt Q9YQ12); assay: Inhibition of wild type HIV1 protease by FRET assay
Sequence of Protease (Q9YQ12 whole entry): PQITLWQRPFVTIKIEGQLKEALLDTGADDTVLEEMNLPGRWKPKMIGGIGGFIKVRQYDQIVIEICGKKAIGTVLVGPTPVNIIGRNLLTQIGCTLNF
How it was run: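 Recombinant HIV-1 protease Q7K, desalted into 20 mM sodium acetate pH 5, apparent concentration ~50 nM (UV 280 nm). Inhibitors in DMSO, 12 concentrations, added with protease to buffer pH 4.7 (0.1 M NaOAc, 1 M NaCl, 1 mM EDTA, 1 mM DTT, 2% DMSO, 1 mg/mL BSA). Cleavage started by injecting EDANS/DABCYL peptide substrate. Ki from initial velocities fitted to the Morrison equation.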

[7] = molecular target: Human immunodeficiency virus type 1 protease (Human immunodeficiency virus 1, UniProt Q72874, A71V/I50V); assay: Inhibition of HIV1 protease I50V, A71V mutant by FRET assay
[8] = molecular target: Human immunodeficiency virus type 1 protease (Human immunodeficiency virus 1, UniProt Q72874, A71V/G73S/I84V/L10I/L63P/L90M); assay: Inhibition of HIV1 protease L10I, L63P, A71V, G73S, I84V, L90M mutant by FRET assay
[9] = molecular target: Human immunodeficiency virus type 1 protease (Human immunodeficiency virus 1, UniProt Q72874, G48V/I54V/L10I/L63P/V82A); assay: Inhibition of HIV1 protease L10I, G48V, I54V, L63P and V82A mutant by FRET assay

Structure (SMILES): CC[C@H](C)CN(C[C@@H](O)[C@H](Cc1ccccc1)NC(=O)OC[C@@H](C)C(=O)OC)S(=O)(=O)c1ccc(OC)cc1
- EC50 [1]: 24.9 nM
- EC50 [2]: 41.8 nM
- EC50 [3]: 30.9 nM
- EC50 [4]: 20.6 nM
- EC50 [5]: 56 nM
- EC50 [6]: 36.3 nM

Structure (SMILES): CC[C@H](C)CN(C[C@@H](O)[C@H](Cc1ccccc1)NC(=O)OCCN1CCNC1=O)S(=O)(=O)c1ccc(OC)cc1
- EC50 [1]: 95.4 nM
- EC50 [2]: 113 nM
- EC50 [3]: 84.4 nM
- EC50 [4]: 57.3 nM
- EC50 [5]: 132 nM
- EC50 [6]: 135 nM

Structure (SMILES): CC(C)CN(C[C@@H](O)[C@H](Cc1ccccc1)NC(=O)O[C@H]1CCOC1)S(=O)(=O)c1ccc(N)cc1
- EC50 [1]: 2.6 nM
- EC50 [2]: 15.6 nM
- EC50 [3]: 3 nM
- EC50 [4]: 1.8 nM
- EC50 [5]: 17.5 nM
- EC50 [6]: 3.7 nM

Structure (SMILES): CC[C@H](C)CN(C[C@@H](O)[C@H](Cc1ccccc1)NC(=O)OC[C@@H]1CCC(=O)N1)S(=O)(=O)c1ccc2ncsc2c1
- EC50 [1]: 25.1 nM
- EC50 [2]: 21.1 nM
- EC50 [3]: 15.5 nM
- EC50 [4]: 16.4 nM
- EC50 [5]: 35.6 nM
- EC50 [6]: 13.2 nM

Structure (SMILES): CC[C@H](C)CN(C[C@@H](O)[C@H](Cc1ccccc1)NC(=O)OCCNC(=O)C(F)(F)F)S(=O)(=O)c1ccc(OC)cc1
- Ki (Protease): 11.9 nM

Structure (SMILES): CCCCCN(C[C@@H](O)[C@H](Cc1ccccc1)NC(=O)OCCNC(=O)OC(C)(C)C)S(=O)(=O)c1ccc2ncsc2c1
- Ki (Protease): 1.29 nM

Structure (SMILES): CCCCCN(C[C@@H](O)[C@H](Cc1ccccc1)NC(=O)O[C@@H]1CCOC1=O)S(=O)(=O)c1ccc(OC)cc1
- Ki (Protease): 65.9 nM

Structure (SMILES): CC[C@H](C)CN(C[C@@H](O)[C@H](Cc1ccccc1)NC(=O)OCCNC(=O)C(Cl)Cl)S(=O)(=O)c1ccc2ncsc2c1
- EC50 [1]: 64.1 nM
- EC50 [2]: 144 nM
- EC50 [3]: 43 nM
- EC50 [4]: 28.6 nM
- EC50 [5]: 189 nM
- EC50 [6]: 88 nM

Structure (SMILES): CCCCCN(C[C@@H](O)[C@H](Cc1ccccc1)NC(=O)OC[C@@H](C)C(=O)OC)S(=O)(=O)c1ccc2ncsc2c1
- Ki (Protease): 3.34 nM

Structure (SMILES): CCCCCN(C[C@@H](O)[C@H](Cc1ccccc1)NC(=O)OC[C@@H]1CCC(=O)N1)S(=O)(=O)c1ccc(OC)cc1
- Ki (Protease): 0.624 nM

Structure (SMILES): CCCCCN(C[C@@H](O)[C@H](Cc1ccccc1)NC(=O)OCCNC(=O)OC(C)(C)C)S(=O)(=O)c1ccc(OC)cc1
- Ki (Protease): 2.95 nM

Structure (SMILES): CC[C@H](C)CN(C[C@@H](O)[C@H](Cc1ccccc1)NC(=O)OCCN1CCOC1=O)S(=O)(=O)c1ccc2ncsc2c1
- EC50 [1]: 21.2 nM
- EC50 [2]: 32.2 nM
- Ki (Protease): 0.005 nM
- EC50 [3]: 33.3 nM
- EC50 [4]: 12 nM
- EC50 [5]: 73.6 nM
- EC50 [6]: 36.2 nM

Structure (SMILES): CCCCCN(C[C@@H](O)[C@H](Cc1ccccc1)NC(=O)OCCN1CCOC1=O)S(=O)(=O)c1ccc(OC)cc1
- EC50 [1]: 126 nM
- EC50 [2]: 300 nM
- Ki (Protease): 0.008 nM
- EC50 [3]: 77.1 nM
- EC50 [4]: 52.4 nM
- EC50 [5]: 265 nM
- EC50 [6]: 158 nM

Structure (SMILES): CCCCCN(C[C@@H](O)[C@H](Cc1ccccc1)NC(=O)OC[C@@H]1CCC(=O)N1)S(=O)(=O)c1ccc2ncsc2c1
- EC50 [1]: 82.7 nM
- EC50 [2]: 130 nM
- EC50 [3]: 58.9 nM
- EC50 [4]: 44.8 nM
- EC50 [5]: 174 nM
- EC50 [6]: 96.5 nM

Structure (SMILES): CC[C@H](C)CN(C[C@@H](O)[C@H](Cc1ccccc1)NC(=O)OC[C@@H]1CCC(=O)N1)S(=O)(=O)c1ccc(OC)cc1
- EC50 [1]: 64.5 nM
- EC50 [2]: 37.1 nM
- EC50 [3]: 43.9 nM
- EC50 [4]: 38.5 nM
- EC50 [5]: 72.2 nM
- EC50 [6]: 44.1 nM

Structure (SMILES): CC[C@H](C)CN(C[C@@H](O)[C@H](Cc1ccccc1)NC(=O)OCCNC(=O)OC(C)(C)C)S(=O)(=O)c1ccc2ncsc2c1
- EC50 [1]: 231 nM
- EC50 [2]: 756 nM
- EC50 [3]: 198 nM
- EC50 [4]: 183 nM
- EC50 [5]: 918 nM
- EC50 [6]: 331 nM

Structure (SMILES): CCCCCN(C[C@@H](O)[C@H](Cc1ccccc1)NC(=O)O[C@H](C)CCC(C)=O)S(=O)(=O)c1ccc2ncsc2c1
- Ki (Protease): 3.38 nM

Structure (SMILES): CCCCCN(C[C@@H](O)[C@H](Cc1ccccc1)NC(=O)OCCN1CCNC1=O)S(=O)(=O)c1ccc(OC)cc1
- Ki (Protease): 0.398 nM

Structure (SMILES): CCCCCN(C[C@@H](O)[C@H](Cc1ccccc1)NC(=O)O[C@H](C)CC(=O)OC)S(=O)(=O)c1ccc2ncsc2c1
- Ki [7]: 120 nM
- Ki [8]: 45.9 nM
- Ki (Protease): 11.4 nM
- Ki [9]: 180 nM

Structure (SMILES): CC[C@H](C)CN(C[C@@H](O)[C@H](Cc1ccccc1)NC(=O)OCCN1CCNC1=O)S(=O)(=O)c1ccc2ncsc2c1
- EC50 [1]: 31.4 nM
- EC50 [2]: 50.4 nM
- EC50 [3]: 34.8 nM
- EC50 [4]: 21.6 nM
- EC50 [5]: 88.1 nM
- EC50 [6]: 49.3 nM

Structure (SMILES): CCCCCN(C[C@@H](O)[C@H](Cc1ccccc1)NC(=O)O[C@@H]1CCOC1=O)S(=O)(=O)c1ccc2ncsc2c1
- Ki (Protease): 42.1 nM

Structure (SMILES): CCCCCN(C[C@@H](O)[C@H](Cc1ccccc1)NC(=O)OCCNC(=O)C(F)(F)F)S(=O)(=O)c1ccc(OC)cc1
- Ki (Protease): 31.4 nM

Structure (SMILES): CC[C@H](C)CN(C[C@@H](O)[C@H](Cc1ccccc1)NC(=O)O[C@@H]1CCOC1=O)S(=O)(=O)c1ccc(OC)cc1
- Ki (Protease): 35.1 nM

Structure (SMILES): CCCCCN(C[C@@H](O)[C@H](Cc1ccccc1)NC(=O)OCCNC(=O)C(Cl)Cl)S(=O)(=O)c1ccc2ncsc2c1
- EC50 [1]: 79.2 nM
- EC50 [2]: 254 nM
- EC50 [3]: 38.3 nM
- EC50 [4]: 30.3 nM
- EC50 [5]: 285 nM
- EC50 [6]: 67 nM

Structure (SMILES): CCCCCN(C[C@@H](O)[C@H](Cc1ccccc1)NC(=O)OCCNC(=O)C(F)(F)F)S(=O)(=O)c1ccc2ncsc2c1
- Ki (Protease): 19.7 nM

Structure (SMILES): CC[C@H](C)CN(C[C@@H](O)[C@H](Cc1ccccc1)NC(=O)OCCNC(=O)C(F)(F)F)S(=O)(=O)c1ccc2ncsc2c1
- Ki (Protease): 9.13 nM

Structure (SMILES): CCCCCN(C[C@@H](O)[C@H](Cc1ccccc1)NC(=O)O[C@H](C)CC(=O)OC)S(=O)(=O)c1ccc(OC)cc1
- Ki (Protease): 17.2 nM

Structure (SMILES): CCCCCN(C[C@@H](O)[C@H](Cc1ccccc1)NC(=O)OCCN1CCOC1=O)S(=O)(=O)c1ccc2ncsc2c1
- EC50 [1]: 96.3 nM
- EC50 [2]: 259 nM
- Ki (Protease): 0.017 nM
- EC50 [3]: 73 nM
- EC50 [4]: 41.1 nM
- EC50 [5]: 420 nM
- EC50 [6]: 120 nM

Structure (SMILES): CC[C@H](C)CN(C[C@@H](O)[C@H](Cc1ccccc1)NC(=O)OC[C@@H](C)C(=O)OC)S(=O)(=O)c1ccc2ncsc2c1
- Ki (Protease): 1.39 nM

Structure (SMILES): CC[C@H](C)CN(C[C@@H](O)[C@H](Cc1ccccc1)NC(=O)O[C@H](C)CCC(C)=O)S(=O)(=O)c1ccc(OC)cc1
- Ki (Protease): 0.426 nM

Structure (SMILES): CCCCCN(C[C@@H](O)[C@H](Cc1ccccc1)NC(=O)O[C@H](C)CCC(C)=O)S(=O)(=O)c1ccc(OC)cc1
- Ki (Protease): 6.98 nM

Structure (SMILES): CCCCCN(C[C@@H](O)[C@H](Cc1ccccc1)NC(=O)OCCN1CCNC1=O)S(=O)(=O)c1ccc2ncsc2c1
- EC50 [1]: 99.7 nM
- EC50 [2]: 237 nM
- Ki (Protease): 0.217 nM
- EC50 [3]: 83.8 nM
- EC50 [4]: 53.9 nM
- EC50 [5]: 274 nM
- EC50 [6]: 130 nM

Structure (SMILES): CC[C@H](C)CN(C[C@@H](O)[C@H](Cc1ccccc1)NC(=O)OCCNC(=O)C(Cl)Cl)S(=O)(=O)c1ccc(OC)cc1
- EC50 [1]: 51.3 nM
- EC50 [2]: 123 nM
- EC50 [3]: 39.1 nM
- EC50 [4]: 30.7 nM
- EC50 [5]: 159 nM
- EC50 [6]: 84.6 nM

Structure (SMILES): CC[C@H](C)CN(C[C@@H](O)[C@H](Cc1ccccc1)NC(=O)OCCN1CCOC1=O)S(=O)(=O)c1ccc(OC)cc1
- EC50 [1]: 43.3 nM
- EC50 [2]: 56.1 nM
- EC50 [3]: 40.5 nM
- EC50 [4]: 27.8 nM
- EC50 [5]: 74.4 nM
- EC50 [6]: 57.3 nM

Structure (SMILES): CC(C)CN(C[C@@H](O)[C@H](Cc1ccccc1)NC(=O)O[C@H]1CO[C@H]2OCC[C@H]21)S(=O)(=O)c1ccc(N)cc1
- EC50 [1]: 0.3 nM
- EC50 [2]: 0.23 nM
- EC50 [3]: 0.25 nM
- EC50 [4]: 0.15 nM
- EC50 [6]: 0.18 nM

Structure (SMILES): CC[C@H](C)CN(C[C@@H](O)[C@H](Cc1ccccc1)NC(=O)OC(C)(C)C)S(=O)(=O)c1ccc2ncsc2c1
- Ki (Protease): 0.243 nM

Structure (SMILES): CC[C@H](C)CN(C[C@@H](O)[C@H](Cc1ccccc1)NC(=O)OCCNC(=O)OC(C)(C)C)S(=O)(=O)c1ccc(OC)cc1
- Ki (Protease): 2.01 nM

Reference: ChEMBL document CHEMBL2163218, “Design, synthesis, and biological and structural evaluations of novel HIV-1 protease inhibitors to combat drug resistance” (J Med Chem, 2012)
